# Cardio protect = myocardial damage modulation in H9c2 cells. H9c2 cardiomyocytes, H2O2 injury protection, ATPLite, 2 h. protection from H2O2 cell death, % at 20 µM. 360,000 tested, 0.63% active. AID 588492;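 active = compounds giving at least 50% protection of heart cells from peroxide-induced death in the single-dose screen, raw or plate-pattern-corrected value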;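 note: 0% = DMSO wells with peroxide and 100% = DMSO wells without peroxide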
# UPR XBP1 act = adaptive UPR (XBP1) activation; CHO-XBP1 luciferase reporter, IRE1-XBP1 UPR activation, luminescence; percent of tunicamycin response, DMSO as zero; activation, % at 20 µM; 330,000 tested, 0.33% active;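 active = versus positive control, 20 µM dose yields 30% or more activation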;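 note: 100% = tunicamycin at 10 µg/mL and 0% = DMSO only wells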
#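 Assay system: IRE1-XBP1 luciferase reporter CHO line. Input: 1000 cells/well. Buffer or medium: F12 with 10% serum. Doses: 20 µM, 1% DMSO. Times: overnight seeding at 37 °C, 6 h compound treatment at 37 °C. Technique: Steady-Glo luciferase glow luminescence, 10 min after reagent addition.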
# CHOP UPR activ = activators of apoptotic arm of unfolded protein response (CHOP). CHO-CHOP luciferase reporter, UPR activation, luminescence; percent of tunicamycin response over DMSO baseline. activation, % at 10 µM. 330,000 tested, 0.34% active;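 active = at 10 µM dose, activation of 40% or more, normalized to positive control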;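 note: 100% = tunicamycin at 10 µg/mL and 0% = DMSO alone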
#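 System: CHO CHOP reporter cells. Amount: 500 cells per well. Buffer or medium: F12 medium, 10% FBS. Compound dosing: one dose, 10 µM in 0.5% DMSO. Incubation: 6 h compound exposure at 37 °C after overnight seeding. Technique: Steady-Glo luciferase luminescence. Benchmarks: tunicamycin and DMSO controls.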
# CHOP inh = inhibitors of CHOP induction in ER stress response; CHO-K1 CHOP-promoter luciferase, tunicamycin-induced, 15-18 h; inhibition, % at 10 µM; 220,000 tested, 3.8% active;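 active = compounds that reduced the stress-induced luciferase reporter signal by more than about 70% of percent inhibition, limit read from the data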;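 note: 0% = tunicamycin plus vehicle and 100% = wells without tunicamycin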
# iPSC survival up = increases survival of single human iPS cells | 360,000 tested, 0.044% active | hiPSC single-cell survival, ATPlite luminescence; 100% = ROCK inhibitor wells, 0% = DMSO | survival enhancement, % at 20 µM; in the data active = survival enhancement above about 18%;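 note: cells exposed to compounds for 16 hours before the ATP read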
# The depositor's hits bear a star; . = not tested or not shown; ! = not active in a repeat. This is one part of a sample in which hits are shown more often than they occur.
SMILES,Cardio protect,UPR XBP1 act,CHOP UPR activ,CHOP inh,iPSC survival up
CC1CCCCC1NC(=O)CSc1nnc(-c2ccco2)n1N (stereo not given),0,.,.,.,1
CCCCn1nnnc1C1(C)CCC(=O)N1C1CC1 (stereo not given),.,.,.,.,0
O=C(Nc1ccc(N2CCCC2)cc1)c1ccc(Br)cc1,-4,-1,6,.,0
COc1ccc(S(=O)(=O)N2CCN(C3CCCCCCC3)CC2)cc1,-11,-3,-2,74*!,-1
CCCCn1c(C)cc(C)c(S(=O)(=O)c2ccccc2C)c1=O,-11,-2,0,94*,-1
CCc1c(C)[nH]c(C(=O)OCc2ccccc2)c1C,-10,.,.,79*,-1
Cc1c(/C=N/NC(=O)COc2ccccc2[N+](=O)[O-])c2ccccc2n1C,38,6,3,55,1
O=C(CN(C(=O)CNC(=O)c1ccco1)c1cccc(F)c1)NC1CCCCC1,-4,-3,0,.,1
Cc1cccc(C(=O)Nc2ccc(C(=O)/C=C/c3cccnc3)cc2)c1,-20,.,.,-56,-6
CCc1nc2sc3ccccc3c(=O)c2c(=O)n1CCOC,3,1,-1,-14,-1
CCN1CCN(Cc2ccc(NC(=O)c3cc(NC(=O)c4cc(-c5ccc(OC)cc5)n[nH]4)cc(OC)c3)cc2C(F)(F)F)CC1,-2,4,0,87*,-3
Cc1cc(C)c2c(CC(=O)NC(C)C)coc2c1,6,0,1,11,-1
O=C(C[C@@H]1C[C@@H]2c3cc(NS(=O)(=O)c4ccc(F)cc4)ccc3O[C@@H]2[C@@H](CO)O1)NC1CCCCC1,0,.,.,.,5
Cn1c(=O)n(CCc2ccccc2)c(=O)c2c1nc1n2CCCN1Cc1ccccc1,116*,-1,0,32,2
O=C(Nc1nc(-c2ccccn2)cs1)c1cccc(-n2cnnn2)c1,68*,-1,-2,45,-1
CC(=O)c1cccc(NS(=O)(=O)c2ccc(N/C=C\C(=O)c3ccc(F)cc3)cc2)c1,-31,0,9,84*,2
Cn1cc(C(=O)CCl)c2ccccc21,-6,.,.,88*,-3
CCOC(=O)CSc1nnc(CSc2nc3ccccc3c(=O)[nH]2)n1-c1ccccc1,51*,1,2,-7,0
COc1cc(/C=N/NC(=O)COc2ccccc2C)ccc1OC(=O)c1cccs1,-2,17,16,-2,0
O=C(CN(c1ccccc1)S(=O)(=O)c1ccc(F)cc1)NC1CCCCCC1,-3,1,0,.,0
CCOc1ccc2[nH]c(=O)c(CN(Cc3nnnn3Cc3ccco3)C3CCCCC3)cc2c1,59*,-4,2,57,-2
Cc1cccc(OCCCC(=O)NNC(=O)c2ccccn2)c1,50*,-1,-2,.,0
COc1ccccc1N1CCN(C(=O)c2ccc3nc(-c4ccco4)c(-c4ccco4)nc3c2)CC1,64*,5,2,20,0
COc1cc(OC)cc(-c2nc3ccccc3c(=O)n2OC(=O)c2ccccc2C)c1,-9,22,0,94*,0
O=C(O)CSc1nc2sc3c(c2c(=O)n1Cc1ccccc1)CCCCC3,-4,-1,6,.,2
SMILES,Cardio protect,UPR XBP1 act,CHOP UPR activ,CHOP inh,iPSC survival up
N#C/C(C(=O)Nc1ccc(Cl)cc1)=C(/S)Nc1ccccc1,-5,1,4,.,0
O=C(Nc1cc(C(F)(F)F)ccc1N1CCOCC1)c1cccc(F)c1,2,-2,1,76*,-2
COCOc1cccc(CN2CCC2(C)C(=O)Nc2ccc(OC)c(OC)c2)c1 (stereo not given),-6,.,.,.,0
COc1ccc(Cl)cc1NC(=O)CN(C)C(=O)c1cc(-c2ccncc2)nc2ccccc12,23,0,-1,.,1
COc1ccc(/C=N/Nc2ccc(C(F)(F)F)cc2[N+](=O)[O-])cc1O,-15,0,0,76*,-1
Cc1ccc2c(c1)N=C(c1ccccc1)CC(C(Cl)Cl)=N2,-6,-3,8,-23,-1
